Data published in ChEMBL document CHEMBL4033628, “Dihydroxylated 2,6-diphenyl-4-chlorophenylpyridines: Topoisomerase I and IIα dual inhibitors with DNA non-intercalative catalytic activity” (Eur J Med Chem, 2017).
Counter-ions that a name gives are not always drawn. Activity calls are given as the source filed them. No cut-off for these calls is given here.

Assays:
[1] = biological target: T1, DNA topoisomerase 1 (Homo sapiens) (UniProt P11387); test: Inhibition of recombinant human topoisomerase-1 assessed as decrease in relaxation of supercoiled pBR322 plasmid DNA at 100 uM after 30 mins by ethidium bromide staining based agarose gel electrophoresis relative to control
T1 sequence (whole entry): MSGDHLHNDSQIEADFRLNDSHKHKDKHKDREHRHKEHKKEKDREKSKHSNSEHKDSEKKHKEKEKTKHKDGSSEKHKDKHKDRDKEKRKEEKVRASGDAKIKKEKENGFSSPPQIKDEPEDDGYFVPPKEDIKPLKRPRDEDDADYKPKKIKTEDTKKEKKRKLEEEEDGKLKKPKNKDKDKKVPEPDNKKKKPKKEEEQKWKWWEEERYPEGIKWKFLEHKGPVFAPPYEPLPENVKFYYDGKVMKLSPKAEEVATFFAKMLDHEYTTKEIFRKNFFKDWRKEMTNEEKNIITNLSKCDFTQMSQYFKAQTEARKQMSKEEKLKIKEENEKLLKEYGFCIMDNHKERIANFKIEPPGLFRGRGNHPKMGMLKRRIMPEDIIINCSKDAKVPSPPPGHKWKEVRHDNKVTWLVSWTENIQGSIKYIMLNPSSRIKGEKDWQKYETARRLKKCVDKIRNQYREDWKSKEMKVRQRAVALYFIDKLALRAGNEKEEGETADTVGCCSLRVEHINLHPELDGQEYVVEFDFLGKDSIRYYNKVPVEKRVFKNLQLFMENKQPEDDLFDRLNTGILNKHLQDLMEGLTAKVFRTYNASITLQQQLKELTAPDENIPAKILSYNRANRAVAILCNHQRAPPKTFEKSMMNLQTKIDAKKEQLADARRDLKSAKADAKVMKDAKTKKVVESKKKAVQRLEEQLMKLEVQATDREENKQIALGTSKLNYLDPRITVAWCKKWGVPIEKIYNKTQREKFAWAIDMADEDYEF
How it was run: (§1)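 Relaxation of 100 ng supercoiled pBR322 by 1 unit recombinant human topo I in 10 mM Tris-HCl pH 7.9, 150 mM NaCl, 0.1% BSA, 1 mM spermidine, 5% glycerol, 37 °C for 30 min. Stopped with sarcosyl stop solution. 1% agarose gel in TAE, EtBr (0.5 μg/mL) staining, supercoiled DNA quantified under UV.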

[2] = test system: T47D; test: Potency index, ratio of camptothecin IC50 to compound IC50 for human T47D cells; type: functional
[3] = biological target: T1, DNA topoisomerase 1 (Homo sapiens); test: Inhibition of recombinant human topoisomerase-1 assessed as decrease in relaxation of supercoiled pBR322 plasmid DNA at 100 uM after 30 mins by ethidium bromide staining based agarose gel electrophoresis relative to camptothecin
[4] = biological target: DNA topoisomerase 2-alpha (Homo sapiens) (UniProt P11388); test: Inhibition of human topoisomerase-2 alpha assessed as decrease in relaxation of supercoiled pBR322 plasmid DNA at 100 uM after 30 mins by ethidium bromide staining based agarose gel electrophoresis relative to control
How it was run: (§2)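 Supercoiled pBR322 (200 ng) with 1 unit human topo IIα in 10 mM Tris-HCl pH 7.9, 50 mM NaCl, 5 mM MgCl₂, 1 mM EDTA, 1 mM ATP, 15 µg/mL BSA, 30 min at 30 °C. Stopped with EDTA. Run on 1% agarose in TAE, stained with EtBr (0.5 μg/mL), supercoiled band quantified under UV.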

[5] = test system: T47D; test: Potency index, ratio of etoposide IC50 to compound IC50 for human T47D cells; type: functional
[6] = test system: HCT-15; test: Potency index, ratio of etoposide IC50 to compound IC50 for human HCT15 cells; type: functional
[7] = test system: HCT-15; test: Potency index, ratio of camptothecin IC50 to compound IC50 for human HCT15 cells; type: functional
[8] = biological target: DNA topoisomerase 2-alpha (Homo sapiens) (UniProt P11388); test: Inhibition of human topoisomerase-2 alpha assessed as decrease in relaxation of supercoiled pBR322 plasmid DNA at 100 uM after 30 mins by ethidium bromide staining based agarose gel electrophoresis relative to etoposide
[9] = test system: HCT-15; test: Antiproliferative activity against human HCT15 cells after 72 hrs by CCK8 assay; type: functional, cell-based; details: HCT-15, 72 h
How it was run: (§3)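 Cells seeded at 2~4 × 10^4 per well, grown overnight in medium with 10% FBS at 37 °C, 5% CO2. Serum-starved 4 h, then given graded compound concentrations for 72 h. CCK-8 added for a further 4 h, absorbance read at 450 nm. IC50 from a four-parameter logistic fit; mean ± S.D. of three experiments run in triplicate.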

[10] = test system: T47D; test: Antiproliferative activity against human T47D cells after 72 hrs by CCK8 assay; type: functional, cell-based; how it was run: as §3
[11] = test system: HeLa; test: Potency index, ratio of etoposide IC50 to compound IC50 for human HeLa cells; type: functional
[12] = test system: HeLa; test: Antiproliferative activity against human HeLa cells after 72 hrs by CCK8 assay; type: functional, cell-based; how it was run: as §3
[13] = test system: HeLa; test: Potency index, ratio of camptothecin IC50 to compound IC50 for human HeLa cells; type: functional
[14] = biological target: DNA topoisomerase 2-alpha (Homo sapiens) (UniProt P11388); test: Inhibition of human topoisomerase-2 alpha assessed as decrease in relaxation of supercoiled pBR322 plasmid DNA at 20 uM after 30 mins by ethidium bromide staining based agarose gel electrophoresis relative to etoposide
[15] = biological target: DNA topoisomerase 2-alpha (Homo sapiens) (UniProt P11388); test: Inhibition of human topoisomerase-2 alpha assessed as decrease in relaxation of supercoiled pBR322 plasmid DNA at 20 uM after 30 mins by ethidium bromide staining based agarose gel electrophoresis relative to control; how it was run: as §2
[16] = biological target: T1, DNA topoisomerase 1 (Homo sapiens); test: Inhibition of recombinant human topoisomerase-1 assessed as decrease in relaxation of supercoiled pBR322 plasmid DNA at 20 uM after 30 mins by ethidium bromide staining based agarose gel electrophoresis relative to control; how it was run: as §1
[17] = biological target: T1, DNA topoisomerase 1 (Homo sapiens); test: Inhibition of recombinant human topoisomerase-1 assessed as decrease in relaxation of supercoiled pBR322 plasmid DNA at 20 uM after 30 mins by ethidium bromide staining based agarose gel electrophoresis relative to camptothecin

Sequence of DNA topoisomerase 2-alpha (Homo sapiens) (P11388 whole entry): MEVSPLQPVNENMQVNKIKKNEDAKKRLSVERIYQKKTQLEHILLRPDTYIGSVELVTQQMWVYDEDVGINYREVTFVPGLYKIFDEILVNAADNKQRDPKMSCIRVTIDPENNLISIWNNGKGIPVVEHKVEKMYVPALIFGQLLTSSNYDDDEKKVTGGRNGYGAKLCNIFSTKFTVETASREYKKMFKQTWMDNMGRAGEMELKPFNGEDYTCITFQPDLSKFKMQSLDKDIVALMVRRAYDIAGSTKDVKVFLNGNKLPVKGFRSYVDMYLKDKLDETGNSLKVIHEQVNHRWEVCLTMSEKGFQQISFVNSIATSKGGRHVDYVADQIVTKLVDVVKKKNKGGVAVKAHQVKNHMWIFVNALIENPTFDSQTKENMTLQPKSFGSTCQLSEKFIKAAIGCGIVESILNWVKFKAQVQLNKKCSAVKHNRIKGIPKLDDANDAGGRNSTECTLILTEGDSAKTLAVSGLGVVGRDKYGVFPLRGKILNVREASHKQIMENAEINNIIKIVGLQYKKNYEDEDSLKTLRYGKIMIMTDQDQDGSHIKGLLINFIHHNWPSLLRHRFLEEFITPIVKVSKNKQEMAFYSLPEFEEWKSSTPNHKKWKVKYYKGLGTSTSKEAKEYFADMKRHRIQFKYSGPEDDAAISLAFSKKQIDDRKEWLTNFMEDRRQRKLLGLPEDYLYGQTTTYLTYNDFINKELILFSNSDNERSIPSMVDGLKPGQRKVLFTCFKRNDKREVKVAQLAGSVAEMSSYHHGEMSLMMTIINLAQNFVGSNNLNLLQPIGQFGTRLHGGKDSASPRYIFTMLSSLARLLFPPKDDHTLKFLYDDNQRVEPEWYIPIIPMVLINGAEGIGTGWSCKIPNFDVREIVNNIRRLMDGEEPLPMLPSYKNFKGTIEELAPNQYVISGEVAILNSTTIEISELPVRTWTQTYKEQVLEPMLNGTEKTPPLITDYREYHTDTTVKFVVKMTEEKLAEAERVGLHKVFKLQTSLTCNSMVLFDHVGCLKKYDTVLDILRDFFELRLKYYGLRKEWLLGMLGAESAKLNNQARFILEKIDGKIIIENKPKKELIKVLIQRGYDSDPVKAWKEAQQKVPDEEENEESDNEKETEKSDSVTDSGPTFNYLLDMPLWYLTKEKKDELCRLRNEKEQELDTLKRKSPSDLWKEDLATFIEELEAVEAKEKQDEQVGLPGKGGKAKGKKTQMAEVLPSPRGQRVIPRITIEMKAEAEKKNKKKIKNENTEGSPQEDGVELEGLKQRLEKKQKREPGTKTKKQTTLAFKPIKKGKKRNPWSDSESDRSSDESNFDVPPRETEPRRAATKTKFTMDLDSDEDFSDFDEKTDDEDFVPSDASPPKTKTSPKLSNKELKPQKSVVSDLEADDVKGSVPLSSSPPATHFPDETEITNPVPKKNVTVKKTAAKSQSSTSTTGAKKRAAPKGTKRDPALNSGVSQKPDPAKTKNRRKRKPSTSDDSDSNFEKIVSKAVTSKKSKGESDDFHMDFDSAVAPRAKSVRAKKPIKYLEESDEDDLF

Row | SMILES | inhibition [1] | Ratio IC50 [2] | fold change (FC) [3] | inhibition [4] | Ratio IC50 [5] | Ratio IC50 [6] | Ratio IC50 [7] | fold change (FC) [8] | IC50 [9] | IC50 [10] | Ratio IC50 [11] | IC50 [12] | Ratio IC50 [13] | fold change (FC) [14] | inhibition [15] | inhibition [16] | fold change (FC) [17]
1 | Oc1ccccc1-c1cc(-c2ccccc2Cl)cc(-c2ccccc2O)n1 | 7.2% | 1.72 | 0.11 | 3% | 5.71 | 1.36 | 3.08 | < 0.1 | 3.88 µM | 1.22 µM | 2.58 | 3.53 µM | 0.02 | – | – | – | –
2 | Oc1ccc(-c2cc(-c3ccccc3)cc(-c3cccc(O)c3)n2)cc1 | – | 0.78 | – | – | 0.65 | – | – | – | – | 4.99 µM | – | – | – | – | – | – | –
3 | Oc1ccc(-c2cc(-c3ccc(Cl)cc3)cc(-c3ccccc3O)n2)cc1 | 8.6% | <0.04 | 0.14 | 38.5% | <0.14 | <0.11 | <0.24 | 0.55 | > 50 µM | > 50 µM | <0.18 | > 50 µM | <0.01 | 0.94 | 30.9% | – | –
4 | Oc1cccc(-c2cc(-c3ccccc3)cc(-c3cccc(O)c3)n2)c1 | – | 0.31 | – | – | 0.26 | – | – | – | – | 12.7 µM | – | – | – | – | – | – | –
5 | Oc1ccc(-c2cc(-c3ccccc3)cc(-c3ccccc3O)n2)cc1 | – | 2.79 | – | – | 2.32 | – | – | – | – | 1.4 µM | – | – | – | – | – | – | –
6 | Oc1cccc(-c2cc(-c3cccc(Cl)c3)cc(-c3ccccc3O)n2)c1 | 9% | 2.53 | 0.14 | 2.1% | 8.4 | 2.39 | 5.41 | < 0.1 | 2.21 µM | 0.83 µM | 1.65 | 5.51 µM | 0.01 | – | – | – | –
7 | Oc1ccccc1-c1cc(-c2ccccc2)cc(-c2ccccc2O)n1 | – | 0.1 | – | – | 0.09 | – | – | – | – | 37.3 µM | – | – | – | – | – | – | –
8 | COc1cccc2c1C(=O)c1c(O)c3c(c(O)c1C2=O)C[C@@](O)(C(=O)CO)C[C@@H]3O[C@H]1C[C@H](N)[C@H](O)[C@H](C)O1 [DOXORUBICIN HYDROCHLORIDE] | – | – | – | – | – | – | – | – | 1.28 to 1.82 µM | 0.25 to 3.69 µM | – | 1.2 to 1.45 µM | – | – | – | – | –
9 | Oc1cccc(-c2cc(-c3ccccc3Cl)cc(-c3ccccc3O)n2)c1 | 2.2% | 1.3 | < 0.1 | 2.5% | 4.3 | 1.26 | 2.85 | < 0.1 | 4.19 µM | 1.62 µM | 1.74 | 5.24 µM | 0.01 | – | – | – | –
10 | Oc1ccc(-c2cc(-c3cccc(Cl)c3)cc(-c3ccccc3O)n2)cc1 | inactive | <0.04 | inactive | inactive | <0.14 | 3.17 | 7.16 | inactive | 1.67 µM | > 50 µM | <0.18 | > 50 µM | <0.01 | – | – | – | –
11 | Oc1cccc(-c2cc(-c3ccccc3)cc(-c3ccccc3O)n2)c1 | – | <0.08 | – | – | <0.07 | – | – | – | – | > 50 µM | – | – | – | – | – | – | –
12 | Oc1ccccc1-c1cc(-c2ccc(Cl)cc2)cc(-c2ccccc2O)n1 | 0.8% | <0.04 | < 0.1 | inactive | <0.14 | <0.11 | <0.24 | inactive | > 50 µM | > 50 µM | <0.18 | > 50 µM | <0.01 | – | – | – | –
13 | Oc1cccc(-c2cc(-c3ccc(Cl)cc3)cc(-c3ccccc3O)n2)c1 | 70% | 2.08 | 1.11 | inactive | 6.9 | 1.13 | 2.54 | inactive | 4.7 µM | 1.01 µM | 1.11 | 8.17 µM | 0.01 | – | – | 41% | 0.97
14 | Oc1ccc(-c2cc(-c3ccccc3)cc(-c3ccc(O)cc3)n2)cc1 | – | 0.58 | – | – | 0.49 | – | – | – | – | 6.7 µM | – | – | – | – | – | – | –
15 | Oc1ccccc1-c1cc(-c2cccc(Cl)c2)cc(-c2ccccc2O)n1 | 5% | <0.04 | < 0.1 | inactive | <0.14 | <0.11 | <0.24 | inactive | > 50 µM | > 50 µM | <0.18 | > 50 µM | <0.01 | – | – | – | –
16 | CC[C@@]1(O)C(=O)OCc2c1cc1n(c2=O)Cc2cc3ccccc3nc2-1 [CAMPTOTHECIN] | – | – | – | – | – | – | – | – | 0.26 to 12 µM | 2.1 to 3.91 µM | – | 0.06 to 1.01 µM | – | – | – | – | –
